The species named for data set [1] is Rattus norvegicus. Put plainly: […] expressed as percentage of compound remains at 24 hr in PEG400/Water, 1:1; Not stable. It is filed as ADME, organism-based.
Data set [2] can be described thus: Solubility in water at 7.0 pH. It is filed as physicochemical. The conditions noted are these: pH 7, read-out: S.
Data set [3] can be described thus: Solubility in water at 8.4 pH. It is filed as physicochemical. As to conditions: pH 8.4.
Data set [4] can be described thus: Area under curve was determined. It counts as ADME, organism-based. The conditions noted are these: rat, in vivo. Put shortly:
(§1)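 Male SD rats (N=3) given prodrug by IV infusion at 1.7 mg/kg (equivalent to 1 mg/kg parent), vehicle PEG-400/water 1:1. Blood samples were mixed at once with an equal volume of water, quenched with four volumes of acetonitrile and stored at -20 °C. Prodrug and parent were measured by two separate LC/MS/MS assays. Mean ±SD.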

Data set [5] in a line: t1/2 (apparent elimination)of the compound was determined. It counts as ADME, organism-based. The conditions noted are these: rat, in vivo. Put shortly:
as §1

The nature of data set [6]: Volume distribution was determined. The conditions noted are these: rat, in vivo; read-out: Vdss. It counts as ADME, organism-based. Put shortly:
as §1

A short description of data set [7]: Plasma clearance was determined. It counts as ADME, organism-based. The conditions noted are these: rat. An outline of the steps:
as §1

Data set [8] in a line: […] expressed as percentage of compound remains at 24 hr in PEG400/Water, 1:1. It counts as ADME, organism-based. The conditions noted are these: read-out: Prodrug remains. Put shortly:
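Chemical stability in PEG400/water (1:1) solution, given as the percentage of prodrug remaining after 24 h.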

The species entered for data set [9] is Rattus norvegicus. Put plainly: Percentage converted to BMS-191011 after 30 min incubation in rat plasma at 37 degree C. The conditions noted are these: 0.5 h. It counts as ADME, organism-based. Put shortly:
(§2)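 Prodrug was incubated in rat plasma for 30 min at 37 °C. The percentage converted to the parent BMS-191011 was then determined.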

Data set [10] relates to Rattus norvegicus. Put plainly: Percent reduction of neocortical infract volume in 28 rats after IV administration (2h post MCA) at a dose of […]. It counts as functional. An outline of the steps:
(§3)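 Rat MCA occlusion model. Neocortical infarct volume was compared with vehicle controls (2% DMSO/98% propylene glycol) in the same study. Statistics by ANOVA with Dunnett's t-test, p<0.05; 28–29 animals per group.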

For data set [11], the system named is Rattus norvegicus. Put plainly: Percent reduction of neocortical infract volume in 28 rats after IV administration (2h post MCA)at a dose of […]. It is filed as functional. An outline of the steps: as §3
For data set [12], the system named is Rattus norvegicus. Put plainly: Percent reduction of neocortical infract volume in 29 rats after IV administration (2h post MCA)at a dose of […]. It is filed as functional. An outline of the steps:
as §3

The nature of data set [13]: Solubility in deionized water. The conditions noted are these: read-out: S. It counts as physicochemical. Put shortly: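 Solubility of the prodrug (mg/mL) in deionized water.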
Data set [14] is filed under the species Rattus norvegicus. Put plainly: Percentage converted to BMS-191011 after 30 min incubation in rat plasma at 37 degree C; Converted to an unknown compound. It counts as ADME, organism-based. As to conditions: 0.5 h. An outline of the steps: as §2
A short description of data set [15]: Solubility in water at 4.2 pH. As to conditions: pH 4.2, read-out: S. It counts as physicochemical. An outline of the steps: (§4)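 Aqueous solubility (mg/mL), measured with the pH of the resulting solution recorded.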
Data set [16] in a line: Solubility in water at 2.4 pH. It is filed as physicochemical. The conditions noted are these: pH 2.4, read-out: S.
Data set [17] can be described thus: Solubility in water at 7.5 pH. It counts as physicochemical. The conditions noted are these: pH 7.5, read-out: S.
Data set [18] can be described thus: Solubility in water at 5.5 pH. It counts as physicochemical. As to conditions: pH 5.5, read-out: S. An outline of the steps:
as §4

A short description of data set [19]: Solubility in water at 7.2 pH. It counts as physicochemical. The conditions noted are these: pH 7.2, read-out: S. Put shortly:
as §4

Molecules are shown by their SMILES. Converted amounts (≈) assume the structure as drawn. “And” between values parts separate entries of the source, which are not always exact repeats. Equal entries are not always repeated.

For orientation: AUC means concentration integrated over time. One may read the half-life as the time needed for the level to fall by half in the phase considered. As a reminder, the clearance is the volume of plasma or blood freed of the substance per unit of time. Low readings indicate a low capacity for elimination, high ones a high capacity for elimination.

For `O=c1oc(-c2ccc(C(F)(F)F)cc2)nn1Cc1cc(Cl)ccc1OCOP(=O)(O)O`, the Prodrug remains result in the data set listed under Rattus norvegicus [1] was “Not stable”. The figures for the solubility in data set [2] and in data set [3] were 6100 µg/mL (≈ 12.7 mM) and above 16000 µg/mL, respectively.

In data set [4], `O=c1oc(-c2ccc(C(F)(F)F)cc2)nn1Cc1cc(Cl)ccc1O` gave an AUC of 52.4 ng·h/mL. In addition, the half-life in [5] is 1.2 h.

With `CS(=O)(=O)[O-].C[N+](C)(C)CCCC(=O)OCOc1ccc(Cl)cc1Cn1nc(-c2ccc(C(F)(F)F)cc2)oc1=O`, the Vd in data set [6] was determined as 2.6 L/kg. Besides, the clearance in data set [7] worked out at 22.9 mL/min/kg. In data set [4], the AUC amounted to 1260 ng·h/mL. Also, the remaining at 24 h in [8] was above 97%. Besides, the Conversion in the data set listed under Rattus norvegicus [9] is recorded as above 80%. The half-life in [5] is 2.7 h. The Reduction is -13% in the data set with Rattus norvegicus [10]; -14% and -12% and -17% in the data set with Rattus norvegicus [11]; -16% with Rattus norvegicus [12]. Moreover, the solubility in [13] is above 25000 µg/mL.

As for `CS(=O)(=O)[O-].C[N+](C)(C)CC(=O)c1ccc(Cl)cc1Cn1nc(-c2ccc(C(F)(F)F)cc2)oc1=O`, in data set [8], the remaining at 24 h is above 90%.

As for `CS(=O)(=O)[O-].C[N+](C)(C)CC(=O)OCOc1ccc(Cl)cc1Cn1nc(-c2ccc(C(F)(F)F)cc2)oc1=O`, in the data set listed under Rattus norvegicus [14], the Conversion result is on record as “Converted to an unknown compound”. In addition, the solubility in [15] amounted to 4500 µg/mL.

Turning to `O=C(OCOP(=O)(O)O)Oc1ccc(Cl)cc1Cn1nc(-c2ccc(C(F)(F)F)cc2)oc1=O`, the Prodrug remains entry in the data set filed under Rattus norvegicus [1] was “Not stable”. Moreover, the solubility stood at 55 µg/mL (≈ 0.105 mM) in data set [16] and 4 µg/mL (≈ 0.00762 mM) in data set [17].

As for `CS(=O)(=O)[O-].C[N+](C)(C)CCC(=O)Oc1ccc(Cl)cc1Cn1nc(-c2ccc(C(F)(F)F)cc2)oc1=O`, the remaining at 24 h in [8] was above 90%. In the data set listed under Rattus norvegicus [9], this molecule displayed a Conversion of 100%. The solubility in [13] is above 4000 µg/mL.

With `CS(=O)(=O)[O-].C[N+](C)(C)CCCC(=O)Oc1ccc(Cl)cc1Cn1nc(-c2ccc(C(F)(F)F)cc2)oc1=O`, the remaining at 24 h in data set [8] is above 90%. This molecule also showed a Conversion in the data set listed under Rattus norvegicus [9] of 95%. For the same molecule, in data set [13], the solubility was above 4000 µg/mL.

With `O=c1oc(-c2ccc(C(F)(F)F)cc2)nn1Cc1cc(Cl)ccc1OP(=O)(O)O`, the Conversion in the data set listed under Rattus norvegicus [9] amounted to 0%. The figures for the solubility in [18] and in data set [19] were 4900 µg/mL (≈ 10.9 mM) and 14600 µg/mL (≈ 32.4 mM), respectively.

For the molecule `CS(=O)(=O)[O-].C[N+](C)(C)CCOC(=O)Oc1ccc(Cl)cc1Cn1nc(-c2ccc(C(F)(F)F)cc2)oc1=O`, in [8], the remaining at 24 h is 72%. Further, in the data set filed under Rattus norvegicus [9], the Conversion is 100%.

Values taken from ChEMBL document CHEMBL1146609, “Synthesis of water-soluble prodrugs of BMS-191011: a maxi-K channel opener targeted for post-stroke neuroprotection” (Bioorg Med Chem Lett, 2003).
